Reference: ChEMBL document CHEMBL1155944 (J Med Chem, 2008)
The source made the active and inactive calls. The rule behind the calls is not given here.

How the values were obtained:
[1] = target: Gamma-aminobutyric acid receptor subunit alpha-6 (Rattus norvegicus) (UniProt P30191); assay: Displacement of [3H]Muscimol from GABAAalpha6 receptor in Sprague-Dawley rat brain cerebellum membrane at 1 mM; assay type: tissue-based
Procedure, shortened: (§1)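 Well-washed membranes from adult male Sprague-Dawley rat cortex or cerebellum (50–200 μg protein). Incubated 60 min on ice in 50 mM Tris/citrate, pH 7.3, with 6 nM [3H]muscimol and test compound. […] Filtered and counted by scintillation. IC50 and pseudo-Hill coefficient obtained by nonlinear regression.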

Rattus norvegicus [2] = species: Rattus norvegicus; assay: Displacement of [3H]Muscimol from GABAA alpha-1-alpha-5 receptor in Sprague-Dawley rat brain cortex membrane at 100 uM; procedure, shortened: as §1
[3] = target: Gamma-aminobutyric acid receptor subunit alpha-6 (Rattus norvegicus) (UniProt P30191); assay: Displacement of [3H]Muscimol from GABAAalpha6 receptor in Sprague-Dawley rat brain cerebellum membrane at 100 uM; assay type: tissue-based; procedure, shortened: as §1
Rattus norvegicus [4] = species: Rattus norvegicus; assay: Displacement of [3H]Muscimol from GABAA alpha-1-alpha-5 receptor in Sprague-Dawley rat brain cortex membrane at 1 mM; procedure, shortened: as §1
Oocyte [5] = assay: Activity at rat GABAA alpha-1R66C-beta-2 receptor mutant expressed in Xenopus laevis oocytes assessed as inhibition of GABA-induced current at -60 mV by Two-Electrode voltage clamp method; assay type: cell-based
Oocyte [6] = assay: Activity at rat GABAA alpha-1T129C-beta-2 receptor mutant expressed in Xenopus laevis oocytes assessed as inhibition of GABA-induced current at -60 mV by Two-Electrode voltage clamp method; assay type: cell-based
[7] = target: Gamma-aminobutyric acid receptor subunit alpha-3 (Rattus norvegicus) (UniProt P20236); assay: Intrinsic activity at recombinant rat GABAA alpha-3-beta-3-gamma-2 receptor expressed in HEK293 cells assessed as induction of current at 1 mM by whole-cell patch-clamp technique relative to GABA; assay type: cell-based
Procedure, shortened: (§2)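 Rat αiβ3γ2S receptors transiently expressed in HEK293 cells, with EGFP marking transfected cells, recorded 2 days after transfection. Whole-cell patch clamp in HEPES saline, pH 7.35. Drug applied alone at 1, 10, 100 and 1000 μM. […] Data from at least four cells.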

[8] = target: Gamma-aminobutyric acid receptor subunit alpha-6 (Rattus norvegicus) (UniProt P30191); assay: Intrinsic activity at recombinant rat GABAA alpha-6-beta-3-gamma-2 receptor expressed in HEK293 cells assessed as induction of current at 1 mM by whole-cell patch-clamp technique relative to GABA; assay type: cell-based; procedure, shortened: as §2
[9] = target: Gamma-aminobutyric acid receptor subunit alpha-4 (Rattus norvegicus) (UniProt P28471); assay: Intrinsic activity at recombinant rat GABAA alpha-4-beta-3-gamma-2 receptor expressed in HEK293 cells assessed as induction of current at 1 mM by whole-cell patch-clamp technique relative to GABA; assay type: cell-based; procedure, shortened: as §2
[10] = target: GABA-A receptor; alpha-1/beta-2/gamma-2 (Rattus norvegicus) (UniProt P18508+P62813+P63138); assay: Intrinsic activity at recombinant rat GABAA alpha-1-beta-3-gamma-2 receptor expressed in HEK293 cells assessed as induction of current at 1 mM by whole-cell patch-clamp technique relative to GABA; assay type: cell-based; procedure, shortened: as §2
[11] = target: GABA A receptor alpha-5/beta-3/gamma-2 (Rattus norvegicus) (UniProt P18508+P19969+P63079); assay: Intrinsic activity at recombinant rat GABAA alpha-5-beta-3-gamma-2 receptor expressed in HEK293 cells assessed as induction of current at 1 mM by whole-cell patch-clamp technique relative to GABA; assay type: cell-based; procedure, shortened: as §2
[12] = target: T1, GABA A receptor alpha-2/beta-2/gamma-2 (Rattus norvegicus) (UniProt P18508+P23576+P63138); assay: Intrinsic activity at recombinant rat GABAA alpha-2-beta-3-gamma-2 receptor expressed in HEK293 cells assessed as induction of current at 1 mM by whole-cell patch-clamp technique relative to GABA; assay type: cell-based; procedure, shortened: as §2
[13] = target: Gamma-aminobutyric acid receptor subunit alpha-6 (Rattus norvegicus, UniProt P30191); assay: (§3) Displacement of [3H]Muscimol from GABAAalpha6 receptor in Sprague-Dawley rat brain cerebellum membrane; assay type: tissue-based; procedure, shortened: as §1
[14] = target: Gamma-aminobutyric acid receptor subunit alpha-6 (Rattus norvegicus) (UniProt P30191); assay: as §3; assay type: tissue-based; procedure, shortened: as §1
[15] = (§4) Displacement of [3H]Muscimol from GABAA alpha-1-alpha-5 receptor in Sprague-Dawley rat brain cortex membrane; procedure, shortened: as §1
Rattus norvegicus [16] = species: Rattus norvegicus; assay: as §4; procedure, shortened: as §1
[17] = target: Gamma-aminobutyric acid receptor subunit alpha-6 (Rattus norvegicus) (UniProt P30191); assay: Antagonist activity at recombinant rat GABAA alpha-6-beta-3-gamma-2 receptor expressed in HEK293 cells assessed as inhibition of GABA-induced current at 1 mM by whole-cell patch-clamp technique; assay type: functional, cell-based; parameters: scale not given: the % may be the effect or the level left
Procedure, shortened: (§5)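 HEK293 cells transiently transfected by calcium phosphate with rat αi, β3, γ2S and EGFP cDNAs, recorded 2 days later. Whole-cell patch clamp in HEPES saline, pH 7.35. […] Response expressed relative to the GABA-alone current. Data from at least four cells.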

[18] = target: T1, GABA A receptor alpha-2/beta-2/gamma-2 (Rattus norvegicus); assay: Antagonist activity at recombinant rat GABAA alpha-2-beta-3-gamma-2 receptor expressed in HEK293 cells assessed as inhibition of GABA-induced current at 1 mM by whole-cell patch-clamp technique; assay type: functional, cell-based; parameters: scale not given: the % may be the effect or the level left; procedure, shortened: as §5
[19] = target: Gamma-aminobutyric acid receptor subunit alpha-4 (Rattus norvegicus) (UniProt P28471); assay: Antagonist activity at recombinant rat GABAA alpha-4-beta-3-gamma-2 receptor expressed in HEK293 cells assessed as inhibition of GABA-induced current at 1 mM by whole-cell patch-clamp technique; assay type: functional, cell-based; parameters: scale not given: the % may be the effect or the level left; procedure, shortened: as §5

Chain of Gamma-aminobutyric acid receptor subunit alpha-6 (Rattus norvegicus) (P30191 whole entry): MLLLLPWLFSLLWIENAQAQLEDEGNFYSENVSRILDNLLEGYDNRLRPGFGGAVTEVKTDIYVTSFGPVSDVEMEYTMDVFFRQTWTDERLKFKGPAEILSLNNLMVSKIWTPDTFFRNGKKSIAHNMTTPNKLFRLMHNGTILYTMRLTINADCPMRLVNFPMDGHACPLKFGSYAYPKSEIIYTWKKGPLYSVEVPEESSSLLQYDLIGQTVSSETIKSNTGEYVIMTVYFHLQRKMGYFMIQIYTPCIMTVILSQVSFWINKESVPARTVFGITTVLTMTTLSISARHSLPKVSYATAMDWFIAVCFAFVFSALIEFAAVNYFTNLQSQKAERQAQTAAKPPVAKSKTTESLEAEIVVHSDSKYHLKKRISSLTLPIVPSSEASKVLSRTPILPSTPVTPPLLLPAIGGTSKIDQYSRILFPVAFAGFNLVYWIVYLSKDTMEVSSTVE
Chain of Gamma-aminobutyric acid receptor subunit alpha-6 (P30191 whole entry): as above
Chain of Gamma-aminobutyric acid receptor subunit alpha-4 (Rattus norvegicus) (P28471 whole entry): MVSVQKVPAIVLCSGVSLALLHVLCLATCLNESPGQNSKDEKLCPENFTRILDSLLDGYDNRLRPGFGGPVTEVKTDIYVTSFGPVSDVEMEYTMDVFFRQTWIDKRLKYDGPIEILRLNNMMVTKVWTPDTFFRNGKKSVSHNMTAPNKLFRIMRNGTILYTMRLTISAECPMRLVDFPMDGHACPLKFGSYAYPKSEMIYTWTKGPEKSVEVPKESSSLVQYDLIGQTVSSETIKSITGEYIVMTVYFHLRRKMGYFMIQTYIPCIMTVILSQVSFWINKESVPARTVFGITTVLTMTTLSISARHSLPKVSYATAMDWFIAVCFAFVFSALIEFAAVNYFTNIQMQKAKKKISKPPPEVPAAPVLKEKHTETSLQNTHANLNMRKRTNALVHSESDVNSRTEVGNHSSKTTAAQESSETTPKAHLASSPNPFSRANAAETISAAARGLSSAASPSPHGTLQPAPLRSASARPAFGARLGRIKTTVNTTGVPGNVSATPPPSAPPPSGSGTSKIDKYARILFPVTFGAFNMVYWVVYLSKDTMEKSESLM
Chain of Gamma-aminobutyric acid receptor subunit alpha-3 (Rattus norvegicus) (P20236 whole entry): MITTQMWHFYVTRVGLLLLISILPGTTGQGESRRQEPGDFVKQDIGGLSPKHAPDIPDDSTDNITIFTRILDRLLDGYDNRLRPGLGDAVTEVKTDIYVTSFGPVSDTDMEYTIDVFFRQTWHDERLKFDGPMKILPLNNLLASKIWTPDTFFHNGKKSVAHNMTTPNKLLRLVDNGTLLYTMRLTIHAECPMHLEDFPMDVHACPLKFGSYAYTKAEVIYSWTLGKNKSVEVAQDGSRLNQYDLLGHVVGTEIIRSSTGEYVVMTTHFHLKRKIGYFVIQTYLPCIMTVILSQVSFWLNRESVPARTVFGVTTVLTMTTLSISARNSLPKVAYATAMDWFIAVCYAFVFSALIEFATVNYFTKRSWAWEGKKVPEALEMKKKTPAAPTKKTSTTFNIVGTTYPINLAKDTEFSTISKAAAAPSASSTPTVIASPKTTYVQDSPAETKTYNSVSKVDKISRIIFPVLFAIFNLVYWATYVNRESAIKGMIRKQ

`S=c1[nH]nc(C2CCCCC2)o1` gave an inhibition [1] of -3%, an inhibition (Rattus norvegicus [2]) of 10% and an inhibition [3] of 0%. It also gave an inhibition (Rattus norvegicus [4]) of 18%.

For `Oc1nnc(C2CCCNC2)o1` (stereo not given), the inhibition [1] was 10%, the inhibition (Rattus norvegicus [2]) was 1% and the inhibition [3] was 9%. It also gave an inhibition (Rattus norvegicus [4]) of 24%.

With `CN(C)Cc1nnc(O)o1` the inhibition [1] was 26%, the inhibition (Rattus norvegicus [2]) was 3% and the inhibition [3] was 5%. The inhibition (Rattus norvegicus [4]) was 27%.

`CNCc1nnc(S)o1` showed an inhibition [1] of 16%, an inhibition (Rattus norvegicus [2]) of 17% and an inhibition [3] of 9%. For the same compound, the inhibition (Rattus norvegicus [4]) was 24%.

In the case of `Sc1nnc([C@@H]2CCCN2)o1`, the inhibition [1] is reported as 31%, the inhibition (Rattus norvegicus [2]) is reported as 21% and the inhibition [3] is reported as -2%. For the same compound, the inhibition (Rattus norvegicus [4]) was 36%.

`Sc1nnc(C2CCN(Cc3ccccc3)CC2)o1` gave an inhibition [1] of 30%, an inhibition (Rattus norvegicus [2]) of 3% and an inhibition [3] of 6%. For the same compound, the inhibition (Rattus norvegicus [4]) was 33%.

With `NCc1nnc(S)n1Cc1ccccc1` the Activity [1] was “inactive”, the Activity (Rattus norvegicus [2]) was “inactive” and the Activity [3] was “inactive”. For the same compound, the Activity (Rattus norvegicus [4]) was “inactive”.

`Oc1nnc(C2CCNCC2)n1Cc1ccccc1` gave an inhibition [1] of 52%, an inhibition (Rattus norvegicus [2]) of 18% and an inhibition [3] of 14%. It also gave an inhibition (Rattus norvegicus [4]) of 56%.

With `C[C@@H](N)c1nnc(O)o1` the inhibition [1] was 34%, the inhibition (Rattus norvegicus [2]) was 26% and the inhibition [3] was 13%. It also gave an inhibition (Rattus norvegicus [4]) of 16%.

For `CS(=O)(=S)OCCNC(=O)CCCC[C@@H]1SC[C@@H]2NC(=O)N[C@@H]21` (stereo not given in full), the inhibition (Oocyte [5]) was 75% and the inhibition (Oocyte [6]) was 60%.

For `Cc1nnc(C2CCNCC2)o1`, the Activity [7] was less than 10%, the Activity [8] was 29% and the Activity [9] was less than 10%. It also gave an Activity [10] of less than 10%, an Activity [11] of less than 10% and an Activity [12] of less than 10%. It also gave an inhibition [1] of 91%, an inhibition (Rattus norvegicus [2]) of 48% and an inhibition [3] of 56%. For the same compound, the inhibition (Rattus norvegicus [4]) was 87%, the IC50 [13] was 76 µM and the logIC50 [14] was 1.88. It also gave an IC50 [15] of 109 µM and a logIC50 (Rattus norvegicus [16]) of 2.04.

For `Oc1nnc([C@@H]2CCCN2)o1`, the inhibition [1] was 13%, the inhibition (Rattus norvegicus [2]) was 5% and the inhibition [3] was 8%. It also gave an inhibition (Rattus norvegicus [4]) of 10%.

`NCc1nnc(S)o1` gave an inhibition [1] of 95%, an inhibition (Rattus norvegicus [2]) of 58% and an inhibition [3] of 61%. It also gave an inhibition (Rattus norvegicus [4]) of 99%, an IC50 [13] of 49 µM and a logIC50 [14] of 1.69. For the same compound, the IC50 [15] was 57 µM and the logIC50 (Rattus norvegicus [16]) was 1.76.

In the case of `Oc1nnc(C2CCNCC2)o1`, the Activity [7] is reported as 18%, the Activity [17] is reported as 41% and the Activity [11] is reported as 34%. For the same compound, the Activity [12] was 17%, the Activity [18] was 42% and the inhibition [1] was 77%. The inhibition (Rattus norvegicus [2]) was 38%, the inhibition [3] was 38% and the inhibition (Rattus norvegicus [4]) was 79%. The IC50 [13] was 123 µM, the logIC50 [14] was 2.09 and the Activity [19] was 52%. For the same compound, the IC50 [15] was 183 µM and the logIC50 (Rattus norvegicus [16]) was 2.26.

`Sc1nnc(C2CCCNC2)o1` (stereo not given) showed an inhibition [1] of 42%, an inhibition (Rattus norvegicus [2]) of 12% and an inhibition [3] of 15%. It also gave an inhibition (Rattus norvegicus [4]) of 51%.

With `CN1CCC(c2nnc(S)o2)CC1` the inhibition [1] was 27%, the inhibition (Rattus norvegicus [2]) was 6% and the inhibition [3] was 8%. For the same compound, the inhibition (Rattus norvegicus [4]) was 48%.

Compound `Sc1nnc(C2CCNCC2)n1Cc1ccccc1` has an inhibition (Rattus norvegicus [2]) of -6% and an inhibition [3] of 13%.

Compound `Cc1nnc(O)o1` has an inhibition [1] of 4%, an inhibition (Rattus norvegicus [2]) of 7% and an inhibition [3] of 3%. It also gave an inhibition (Rattus norvegicus [4]) of 26%.

Compound `Oc1nnc(C2CCCCC2)o1` has an inhibition [1] of 1%, an inhibition (Rattus norvegicus [2]) of 18% and an inhibition (Rattus norvegicus [4]) of -2%.

Work on `NCCc1nnc(S)o1` yielded an inhibition [1] of 67%, an inhibition (Rattus norvegicus [2]) of 9% and an inhibition [3] of 23%. For the same compound, the inhibition (Rattus norvegicus [4]) was 61%.

Work on `Oc1nnc(C2CCN(Cc3ccccc3)CC2)o1` yielded an inhibition [1] of 30%, an inhibition (Rattus norvegicus [2]) of 12% and an inhibition [3] of 7%. The inhibition (Rattus norvegicus [4]) was 50%.

Work on `CN1CCC(c2nnc(O)o2)CC1` yielded an inhibition [1] of 26%, an inhibition (Rattus norvegicus [2]) of 4% and an inhibition [3] of 6%. The inhibition (Rattus norvegicus [4]) was 27%.

With `Cc1nnc(S)o1` the inhibition [1] was -3%, the inhibition (Rattus norvegicus [2]) was 20% and the inhibition [3] was -4%. For the same compound, the inhibition (Rattus norvegicus [4]) was 10%.

In the case of `CNCc1nnc(O)o1`, the inhibition [1] is reported as 64%, the inhibition (Rattus norvegicus [2]) is reported as 14% and the inhibition [3] is reported as 22%. It also gave an inhibition (Rattus norvegicus [4]) of 58%.

With `c1ccc(CN2CCC(c3nnco3)CC2)cc1` the inhibition [1] was -5%, the inhibition (Rattus norvegicus [2]) was -5% and the inhibition [3] was 1%. The inhibition (Rattus norvegicus [4]) was 1%.

In the case of `CN(C)Cc1nnc(S)o1`, the inhibition [1] is reported as 37%, the inhibition (Rattus norvegicus [2]) is reported as 22% and the inhibition [3] is reported as 3%. For the same compound, the inhibition (Rattus norvegicus [4]) was 47%.

For `NCc1nnc(O)n1Cc1ccccc1`, the inhibition [1] was 2%, the inhibition (Rattus norvegicus [2]) was 4% and the inhibition [3] was 1%. For the same compound, the inhibition (Rattus norvegicus [4]) was 11%.

For `NCCc1nnc(O)o1`, the inhibition [1] was 98%, the inhibition (Rattus norvegicus [2]) was 85% and the inhibition [3] was 89%. For the same compound, the inhibition (Rattus norvegicus [4]) was 100%, the IC50 [13] was 7.4 µM and the logIC50 [14] was 0.868. It also gave an IC50 [15] of 9.4 µM and a logIC50 (Rattus norvegicus [16]) of 0.971.
